Consider four molecules from ChEMBL document CHEMBL1126560, “Endothelin-1 analogues substituted at both position 18 and 19: highly potent endothelin antagonists with no selectivity for either receptor subtype ETA or ETB” (J Med Chem, 1993).

The target in assay [1] is T1, Endothelin receptor type B (Bos taurus, UniProt P28088).
T1 sequence (P28088 whole entry): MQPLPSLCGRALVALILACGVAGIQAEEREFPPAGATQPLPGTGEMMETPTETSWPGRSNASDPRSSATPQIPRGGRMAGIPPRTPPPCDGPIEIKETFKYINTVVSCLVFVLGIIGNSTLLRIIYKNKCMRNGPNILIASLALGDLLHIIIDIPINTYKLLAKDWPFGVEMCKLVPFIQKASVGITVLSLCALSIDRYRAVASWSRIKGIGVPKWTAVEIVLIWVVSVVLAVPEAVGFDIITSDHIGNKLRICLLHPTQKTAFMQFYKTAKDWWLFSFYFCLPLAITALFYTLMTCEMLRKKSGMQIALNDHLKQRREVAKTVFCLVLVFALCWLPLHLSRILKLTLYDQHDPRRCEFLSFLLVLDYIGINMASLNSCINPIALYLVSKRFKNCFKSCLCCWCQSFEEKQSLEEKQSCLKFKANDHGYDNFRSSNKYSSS
In words: Tested for the competitive binding versus [125I]- ET-1 determined in bovine cerebrum membrane for Endothelin B receptor. Type of assay: cell membranes. The procedure, abridged:
(§1)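 Membranes (porcine cardiac ventricle at 12 μg/mL for ETA; bovine cerebrum at 150 μg/mL for ETB) in pH 7.2 Tris/EGTA/Mg acetate/0.1% BSA buffer with protease inhibitors. Incubated with 100 pM [125I]ET-1 and varied compound for 1 h at 25 °C, then filtered and counted by gamma counter. IC50 given as mean ± SEM of ≥3 determinations.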

In assay [2] the target is T2, Endothelin-1 receptor (Sus scrofa, UniProt Q29010).
T2 sequence (Q29010 whole entry): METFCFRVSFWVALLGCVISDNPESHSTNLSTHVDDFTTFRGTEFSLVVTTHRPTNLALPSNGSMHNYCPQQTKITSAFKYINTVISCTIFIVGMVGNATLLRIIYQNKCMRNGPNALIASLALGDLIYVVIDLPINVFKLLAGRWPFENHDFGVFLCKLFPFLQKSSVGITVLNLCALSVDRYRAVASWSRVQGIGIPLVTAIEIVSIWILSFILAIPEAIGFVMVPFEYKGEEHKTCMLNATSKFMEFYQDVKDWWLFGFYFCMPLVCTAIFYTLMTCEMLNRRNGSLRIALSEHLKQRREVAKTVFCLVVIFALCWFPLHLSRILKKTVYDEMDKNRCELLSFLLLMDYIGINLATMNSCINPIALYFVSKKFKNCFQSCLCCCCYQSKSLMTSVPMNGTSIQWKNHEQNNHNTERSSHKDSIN
In words: ETA receptor antagonist activity was measured by inhibition of ET-1 induced vasoconstriction in isolated porcine coronary artery. Type of assay: functional, tissue-based. The conditions noted are these: read-out: pA2 (converted). The procedure, abridged:
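Porcine right coronary artery, endothelium-denuded 2 × 5-mm helical strips in Krebs-Henseleit, 95% O2-5% CO2, 37 °C, isometric tension. Compound added 15 min before cumulative ET-1. Tension normalized to 60 mM KCl. pA2 by van Rossum's method; n in parentheses.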

Assay [3] has as its target T2, Endothelin-1 receptor. Description: Tested for the competitive binding versus [125I]- ET-1 determined in porcine cardiac ventricular membrane for Endothelin A receptor. The procedure, abridged: as §1
For the next assay, the species on record is Mus musculus. Description: Compound induced increase in cystolic free ca+2 concentration in murine peritoneal macrophages was measured. It counts as functional. An outline of the steps:
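Murine peritoneal macrophages from male ICR mice given ip 10% protease peptone 3 days before, adhered 1.5 h at 37 °C, fura-2 AM loaded (4 μM, 24 °C, 1.5 h). Fura-2 fluorescence ratio (340/380 nm excitation, 505 nm emission) at 37 °C. Compound at 100 nM; rise expressed as % of 100 nM ET-1 response.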

For the molecule `CC[C@H](C)[C@H](NC(=O)[C@H](CC(C)C)NC(=O)[C@@H](NC(=O)[C@H](CC(C)C)NC(=O)[C@H](Cc1c[nH]cn1)NC(=O)[C@@H]1CSSC[C@H](N)C(=O)N[C@@H](CO)C(=O)N[C@H]2CSSC[C@H](NC(=O)[C@H](CCC(=O)O)NC(=O)[C@H](CCCCN)NC(=O)[C@H](CC(=O)O)NC(=O)[C@H](CCSC)NC(=O)[C@H](CC(C)C)NC(=O)[C@H](CO)NC(=O)[C@H](CO)NC2=O)C(=O)N[C@@H](C(C)C)C(=O)N[C@@H](Cc2ccc(O)cc2)C(=O)N[C@@H](Cc2ccccc2)C(=O)N1)[C@@H](C)O)C(=O)N[C@@H](Cc1c[nH]c2ccccc12)C(=O)O`, the IC50 (as a rule, the concentration at which inhibition is half-maximal) amounted to 0.17 nM in assay [1] and 0.42 nM on Endothelin-1 receptor [3]. In addition, the Kb on Endothelin-1 receptor [2] is 20 nM.

`CC[C@H](C)[C@H](NC(=O)[C@H](CC1CCCCC1)NC(=O)[C@@H](NC(=O)[C@H](CC(C)C)NC(=O)[C@H](Cc1c[nH]cn1)NC(=O)[C@@H]1CSSC[C@H](N)C(=O)N[C@@H](CO)C(=O)N[C@H]2CSSC[C@H](NC(=O)[C@H](CCC(=O)O)NC(=O)[C@H](CCCCN)NC(=O)[C@H](CC(=O)O)NC(=O)[C@H](CCSC)NC(=O)[C@H](CC(C)C)NC(=O)[C@H](CO)NC(=O)[C@H](CO)NC2=O)C(=O)N[C@@H](C(C)C)C(=O)N[C@@H](Cc2ccc(O)cc2)C(=O)N[C@@H](Cc2ccccc2)C(=O)N1)[C@@H](C)O)C(=O)N[C@@H](Cc1c[nH]c2ccccc12)C(=O)O`: the IC50 in assay [1] amounted to 0.42 nM; at Endothelin-1 receptor [3], 0.61 nM. Moreover, the Kb on Endothelin-1 receptor [2] is 20 nM.

Consider `CC[C@H](C)[C@H](NC(=O)[C@H](CC(C)C)NC(=O)[C@H](CC(C)C)NC(=O)[C@H](Cc1cnc[nH]1)NC(=O)[C@@H]1CSSC[C@H](N)C(=O)N[C@@H](CO)C(=O)N[C@H]2CSSC[C@H](NC(=O)[C@H](CCC(=O)O)NC(=O)[C@H](CCCCN)NC(=O)[C@H](CC(=O)O)NC(=O)[C@H](CCSC)NC(=O)[C@H](CC(C)C)NC(=O)[C@H](CO)NC(=O)[C@H](CO)NC2=O)C(=O)N[C@@H](C(C)C)C(=O)N[C@@H](Cc2ccc(O)cc2)C(=O)N[C@@H](Cc2ccccc2)C(=O)N1)C(=O)N[C@H](C(=O)N[C@@H](Cc1c[nH]c2ccccc12)C(=O)O)[C@@H](C)CC`, for which the IC50 in assay [1] came to 0.45 nM; on Endothelin-1 receptor [3], 8.6 nM. The Kb on Endothelin-1 receptor [2] was 5010 nM.

Take `CC[C@H](C)[C@H](NC(=O)[C@H](CC(=O)O)NC(=O)[C@H](CC(C)C)NC(=O)[C@H](Cc1c[nH]cn1)NC(=O)[C@@H]1CSSC[C@H](N)C(=O)N[C@@H](CO)C(=O)N[C@H]2CSSC[C@H](NC(=O)[C@H](CCC(=O)O)NC(=O)[C@H](CCCCN)NC(=O)[C@H](CC(=O)O)NC(=O)[C@H](CCSC)NC(=O)[C@H](CC(C)C)NC(=O)[C@H](CO)NC(=O)[C@H](CO)NC2=O)C(=O)N[C@@H](C(C)C)C(=O)N[C@@H](Cc2ccc(O)cc2)C(=O)N[C@@H](Cc2ccccc2)C(=O)N1)C(=O)N[C@H](C(=O)N[C@@H](Cc1c[nH]c2ccccc12)C(=O)O)[C@@H](C)CC` [ENDOTHELIN]: the IC50 in assay [1] is 0.12 nM; at Endothelin-1 receptor [3], 0.15 nM. Further, the “[Ca2+] increase” value in the assay filed under Mus musculus worked out at 100.
